In the library only some 4.5% were active in any assay of this set; here they are far more common.
MrgX1 PAM: allosterically activates human MrgX1 receptor signaling; B-score at 10 µM; MrgX1-HEK293, Fluo-4 calcium flux, FDSS; stronger effect = higher value; Q96LB2; AID 588675; 310,000 tested, 0.63% active;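 active = plate-corrected calcium response at least 3 library SD above typical, normal starting fluorescence, not activating the receptor alone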;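 also: compound read alongside a low EC10 to EC30 dose of BAM8-22 agonist; peak minus trough fluorescence over baseline measured at the second addition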
Target sequence (Q96LB2 whole entry, looked up): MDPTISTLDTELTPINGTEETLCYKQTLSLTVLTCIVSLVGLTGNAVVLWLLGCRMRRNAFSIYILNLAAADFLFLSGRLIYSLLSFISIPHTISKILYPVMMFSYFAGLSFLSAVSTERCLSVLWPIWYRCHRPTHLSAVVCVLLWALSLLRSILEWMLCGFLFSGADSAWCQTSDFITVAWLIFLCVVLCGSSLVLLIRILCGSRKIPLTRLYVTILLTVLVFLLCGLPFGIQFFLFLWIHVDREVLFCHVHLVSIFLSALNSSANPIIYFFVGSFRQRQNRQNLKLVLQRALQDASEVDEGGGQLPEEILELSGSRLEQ
RGS4 block: inhibitors of human RGS4; 310,000 tested, 0.45% active; HEK293 M3R/RGS4 inducible, Fluo-4 calcium flux; stronger effect = higher value; triggered by carbachol at its EC20; B-score at 10 µM;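 active = B-score, a plate-corrected calcium signal, over three deviations above library mean, with baseline fluorescence within five deviations of library mean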;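 also: RGS4 expression induced by doxycycline in cells with stable M3 receptor; B-score is computed from the integrated fluorescence ratio over baseline after carbachol; higher B-score means a larger calcium signal and so more RGS4 inhibition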
PHOSPHO1 inh: blocks human PHOSPHO1 phosphatase activity; 290,000 tested, 1.1% active; inhibition, % at 13.3 µM; Q8TCT1; recombinant PHOSPHO1, absorbance phosphatase assay; in the data active = inhibition above about 60%
Target sequence (Q8TCT1 whole entry, looked up): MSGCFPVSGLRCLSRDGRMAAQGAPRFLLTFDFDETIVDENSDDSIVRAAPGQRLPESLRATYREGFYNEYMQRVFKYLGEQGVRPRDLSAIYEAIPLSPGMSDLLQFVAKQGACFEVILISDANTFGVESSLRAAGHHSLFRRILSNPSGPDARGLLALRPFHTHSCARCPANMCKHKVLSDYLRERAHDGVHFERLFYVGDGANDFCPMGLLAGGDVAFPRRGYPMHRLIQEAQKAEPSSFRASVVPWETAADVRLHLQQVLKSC
MrgX1 ag: activates human MrgX1 receptor signaling | Q96LB2 | MrgX1-HEK293 cells, Fluo-4 calcium fluorescence, agonist mode; stronger effect = higher value | B-score at 10 µM | 310,000 tested, 0.44% active | AID 588627;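 active = calcium response B-score plate-corrected fluorescence ratio at least 3 library SD, with starting fluorescence B-score inside 5 SD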
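Test system: Stable human MrgX1 HEK293 cell line | Schedule: Overnight plating before 1 h dye loading | Read-out basis: Baseline-normalised fluorescence change ratio, B-scored | Detection: Kinetic calcium dye fluorescence, Fluo-4 NW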
MrgX1 antag: antagonists of human MrgX1 receptor; Q96LB2; MRGX1-HEK293 calcium flux, Fluo-4, BAM8-22 antagonism; stronger effect = lower value; B-score at 10 µM; 310,000 tested, 1.3% active; AID 588676;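 active = calcium-response B-score plate-corrected more than 3 library SD below zero, starting fluorescence within 5 deviations, no agonist response on first addition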;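 also: peak minus trough fluorescence over baseline after final BAM8-22 challenge near maximal dose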
RGS4 pot: potentiators or activators of RGS4; HEK293 M3R/inducible RGS4, carbachol calcium flux Fluo4; stronger effect = lower value; B-score at 10 µM; 310,000 tested, 0.92% active;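 active = B-score of the integrated calcium signal more than 4 SD below the library mean, with starting fluorescence not abnormally high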;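 also: negative B-score means reduced calcium response which marks RGS4 activation or potentiation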
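Material: Inducible-RGS4 HEK293 cells carrying M3 receptor; also added: carbachol at ECmax as muscarinic agonist stimulus; incubation: compound preincubation 20 min at room temperature before agonist; signal: Fluo4-AM (2 µM) calcium-flux fluorescence, kinetic read; measure: integrated calcium ratio converted to B score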
An asterisk follows results filed as active; i = inactive; / = no result shown.

SMILES	MrgX1 PAM	RGS4 block	PHOSPHO1 inh	MrgX1 ag	MrgX1 antag	RGS4 pot
CN1C(=O)C(O)(CC(=O)/C=C\c2ccc3c(c2)OCO3)c2ccccc21 (stereo not drawn)	i	i	27.9	i	-5.38*	i
CC(=O)N1CCN(C(=O)c2ccc(OC3CCN(Cc4ccccn4)CC3)cc2)CC1	i	i	51.6	i	i	i
COc1ccccc1Oc1ccc(S(=O)(=O)N2CCCC2)cc1	i	i	-7.0	i	-6.15*	i
COc1ccc(/C=C2/SC(=S)N(NS(=O)(=O)c3ccccc3)C2=O)cc1	i	i	24.0	30.6*	i	i
Cc1ccc(-c2cn3c(=S)[nH]nc3s2)cc1	i	i	67.5*	i	i	i
O=C(Cn1sc2ccccc2c1=O)NC12CC3CC(CC(C3)C1)C2	i	i	83.5*	i	i	i
c1ccc2oc(-c3[nH]ncc3CN(Cc3ccncc3)CC3CCCO3)cc2c1 (stereo not drawn)	i	i	60.1*	i	i	i
COc1ccc(C2Nc3ccccc3C(=O)N2c2ccc(C)cc2)cc1Cn1nnc2ccccc21 (stereo not drawn)	23.1*	i	11.3	i	i	i
CSc1nncc(/C(C)=N\Nc2ccccc2C)n1	i	i	95.0*	i	i	i
Cc1cc(C(=O)CSc2nncs2)c(C)n1-c1c(C)n(C)n(-c2ccccc2)c1=O	i	i	50.4	i	i	-9.36*
Nc1nnn(CC(=O)N/N=C/c2ccc(Cl)cc2Cl)n1	i	i	45.0	i	i	i
Cc1ccc(CN2C(=O)/C(=C\c3ccc(C(=O)NCc4cccnc4)cc3)Oc3ccccc32)cc1	i	i	-5.2	i	-4.56*	i
CCCn1cc(CN2CCN(Cc3ccc(C)o3)C(CCO)C2)c(C)n1 (stereo not drawn)	i	i	34.6	i	i	i
COc1ccc([N+](=O)[O-])cc1N(CC(=O)NC1CCCCC1)S(C)(=O)=O	i	i	48.4	i	i	i
Cc1ccc(C(=O)NNC(=S)Nc2cccc3ccccc23)s1	i	i	86.0*	i	i	i
O=C(N/N=C/c1sc2ccccc2c1O)c1cccc2ccccc12	i	i	0.0	i	-4.83*	i
COc1ccc(CCNC(=S)Nc2ccc(S(=O)(=O)Nc3ncccn3)cc2)cc1OC	i	i	67.2*	i	i	i
Cc1cc(C)c2nc(N3CCC(C(=O)NCCCN4CC(C)CC(C)C4)CC3)sc2c1 (stereo not drawn)	i	i	-26.7	i	i	-10.1*
Cc1cc(C)c(S(=O)(=O)/N=C2/C=C(Sc3ncn[nH]3)C(=O)c3ccccc32)cc1C	6.83*	/	69.1*	i	i	/
COc1ccc(CCNC(=O)c2cc3c(=O)n4ccccc4nc3n(C3CCCCC3)c2=N)cc1OC	i	i	38.2	i	i	i
COc1ccc(NS(=O)(=O)c2cc(-c3nnnn3C)ccc2OC)cc1	i	i	66.1*	i	i	i
N#Cc1c(NC(=S)NC(=O)c2ccccc2)sc2c1CCCC2	i	i	-6.9	i	i	i
CCc1nnc(NC(=O)CSc2nnc(-c3cc4ccccc4cc3O)n2CC)s1	i	i	45.1	i	i	i
CCN1CCN(C(=O)C(N)Cc2ccccc2)CC1 (stereo not drawn)	i	i	20.0	i	i	i
COCCn1c(SCC(=O)Nc2ccc(F)cc2F)nc2c([nH]c3ccccc32)c1=O	i	i	28.7	i	i	i
SMILES	MrgX1 PAM	RGS4 block	PHOSPHO1 inh	MrgX1 ag	MrgX1 antag	RGS4 pot
CCOC(=O)c1cc(C#N)c(SCC(=O)c2cc(C#N)c(SC)nc2C)[nH]c1=O	i	i	97.8*	i	i	i
O=[N+]([O-])c1cc2c(cc1/C=N/n1c(-c3ccccc3)n[nH]c1=S)OCO2	i	i	106.0*	i	i	i
CC(C)OC(=O)c1cc(NC(=S)Nc2ccc([N+](=O)[O-])cc2)cc(C(=O)OC(C)C)c1	i	i	-7.1	i	-6.65*	i
CCOc1cc(/C=N/NC(=O)CCc2n[nH]c(=O)[nH]c2=O)ccc1O	i	i	26.7	i	i	i
COc1ccc(CCN2C(=NC(=O)CCC(=O)O)SC3CS(=O)(=O)CC32)cc1 (stereo not drawn)	i	i	8.1	i	i	i
CCOC(=O)C1(CCOc2ccccc2)CCN(Cc2ccc(OC)c(COC)c2)CC1	i	i	13.9	i	-4.68*	i
C=CCn1c(C)c(C(C)=O)c(N2CCN(C(c3ccccc3)c3ccccc3)CC2)nc1=S	i	i	-11.6	i	i	i
O=C(CCc1ccccc1)NCc1ccc(F)cc1	i	i	9.7	i	i	i
CC(C)(C)CN1C(=O)C(=O)NC[C@@H]1Cc1ccc(O)cc1	i	i	22.1	i	i	i
COc1ccc(-c2c[n+](CC(=O)N3c4ccccc4Sc4ccccc43)c3n2CCC3)cc1	i	i	-8.1	i	i	-8.93*
Fc1ccc(NC(=S)Nc2cccnc2)cc1	i	i	17.0	i	i	i
CC(=O)Nc1ccc2c(COC(=O)[C@H](C)N3C(=O)C4CCCCC4C3=O)cc(=O)oc2c1 (stereo partly drawn)	i	i	-10.4	i	i	i
CC(C)N1CCN(C(=O)c2ccc(OC3CCN(CCc4ccccc4)CC3)cc2)CC1	i	i	27.0	i	i	i
Cc1cc(CN(C)C(=O)c2cc(COc3ccc(F)cc3Cl)on2)n[nH]1	i	i	60.1*	i	i	i
O=S(=O)(NCC1(N2CCOCC2)CCCCC1)c1ccccc1Cl	i	i	/	i	i	i
Cc1cccc(N(CC(=O)NC(C)(C)C)C(=O)CCC(=O)Nc2nccs2)c1	i	i	31.1	i	i	i
O=C(Cn1ncc(Cl)c(Cl)c1=O)N1CCN(S(=O)(=O)c2ccc3ccccc3c2)CC1	i	i	-9.7	i	i	i
COc1cc(/C=C/C(=O)N2CCN(C)CC2)cc(S(=O)(=O)N2CCc3ccccc32)c1OC	i	i	13.9	i	i	i

From PubChem
